Test results reported in ChEMBL document CHEMBL1131143, “Predictive models for GABAA/benzodiazepine receptor subtypes: studies of quantitative structure-activity relationships for imidazobenzodiazepines at five recombinant GABAA/benzodiazepine receptor subtypes [alphaxbeta3gamma2 (x = 1-3, 5, and 6)] via comparative molecular field analysis” (J Med Chem, 1998).

What was measured:
Type in all cases: protein-complex assay
[1] = target: T1, GABA-A receptor; alpha-2/beta-3/gamma-2 (Homo sapiens, UniProt P18507+P28472+P47869); test: Binding affinity for alpha-2-beta-3-gamma-2 GABA-A benzodiazepine receptor subunits
T1 sequence (P18507 whole entry): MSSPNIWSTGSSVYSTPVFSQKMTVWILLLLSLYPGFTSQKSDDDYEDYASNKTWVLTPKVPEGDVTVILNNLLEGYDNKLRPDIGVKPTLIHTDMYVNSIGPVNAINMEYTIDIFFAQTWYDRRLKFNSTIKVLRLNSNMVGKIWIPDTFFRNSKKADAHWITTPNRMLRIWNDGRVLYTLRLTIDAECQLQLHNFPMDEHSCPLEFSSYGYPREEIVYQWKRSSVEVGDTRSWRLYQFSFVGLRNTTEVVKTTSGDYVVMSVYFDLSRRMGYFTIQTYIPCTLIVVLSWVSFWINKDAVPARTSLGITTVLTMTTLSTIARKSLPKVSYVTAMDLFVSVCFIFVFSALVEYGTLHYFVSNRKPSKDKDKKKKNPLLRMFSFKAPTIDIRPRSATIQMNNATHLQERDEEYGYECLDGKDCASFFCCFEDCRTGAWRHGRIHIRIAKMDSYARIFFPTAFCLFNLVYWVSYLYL
T1 sequence (P28472 whole entry): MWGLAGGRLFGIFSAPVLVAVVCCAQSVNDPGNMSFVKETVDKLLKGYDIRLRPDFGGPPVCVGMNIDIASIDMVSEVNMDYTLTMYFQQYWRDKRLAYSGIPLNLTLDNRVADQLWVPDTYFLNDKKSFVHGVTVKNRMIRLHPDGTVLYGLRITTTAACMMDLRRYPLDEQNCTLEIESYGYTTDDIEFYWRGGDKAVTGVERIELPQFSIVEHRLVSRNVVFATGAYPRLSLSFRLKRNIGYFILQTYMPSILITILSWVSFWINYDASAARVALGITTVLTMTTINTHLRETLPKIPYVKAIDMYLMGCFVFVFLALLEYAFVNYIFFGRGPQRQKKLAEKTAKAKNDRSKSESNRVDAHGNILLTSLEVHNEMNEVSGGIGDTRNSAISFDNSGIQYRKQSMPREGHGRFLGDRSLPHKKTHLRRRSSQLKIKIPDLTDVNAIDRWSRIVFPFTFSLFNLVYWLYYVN
T1 sequence (P47869 whole entry): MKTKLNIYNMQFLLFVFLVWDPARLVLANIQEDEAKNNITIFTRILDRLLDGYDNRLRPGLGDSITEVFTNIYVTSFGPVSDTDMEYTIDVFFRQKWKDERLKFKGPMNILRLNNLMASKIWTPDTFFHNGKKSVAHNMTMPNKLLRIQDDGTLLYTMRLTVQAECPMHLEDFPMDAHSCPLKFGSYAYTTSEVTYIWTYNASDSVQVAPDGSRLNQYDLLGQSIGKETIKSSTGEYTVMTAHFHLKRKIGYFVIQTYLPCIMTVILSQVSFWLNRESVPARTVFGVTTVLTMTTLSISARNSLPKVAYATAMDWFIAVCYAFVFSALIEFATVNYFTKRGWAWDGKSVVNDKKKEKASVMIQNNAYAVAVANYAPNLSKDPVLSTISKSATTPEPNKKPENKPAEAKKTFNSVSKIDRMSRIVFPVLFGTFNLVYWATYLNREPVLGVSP

[2] = target: T2, GABA-A receptor; alpha-6/beta-3/gamma-2 (Homo sapiens, UniProt P18507+P28472+Q16445); test: Binding affinity against Gamma-aminobutyric acid A receptor alpha-6-beta-3-gamma-2
In short: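 Cells scraped into PBS, spun at 3000g, resuspended in 10 mM KH₂PO₄/100 mM KCl pH 7.4. Nonspecific binding with 10⁻⁵ M diazepam; 1 h to equilibrium at 4 °C; filtration, ice-cold buffer wash, scintillation counting.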

[3] = target: T3, GABA-A receptor; alpha-3/beta-3/gamma-2 (Homo sapiens, UniProt P18507+P28472+P34903); test: Binding affinity against alpha-3-beta-3-gamma-2 GABAA/BzR receptor subtype.
T3 sequence (P18507 whole entry): T1 sequence (P18507 whole entry)
T3 sequence (P28472 whole entry): T1 sequence (P28472 whole entry)
T3 sequence (P34903 whole entry): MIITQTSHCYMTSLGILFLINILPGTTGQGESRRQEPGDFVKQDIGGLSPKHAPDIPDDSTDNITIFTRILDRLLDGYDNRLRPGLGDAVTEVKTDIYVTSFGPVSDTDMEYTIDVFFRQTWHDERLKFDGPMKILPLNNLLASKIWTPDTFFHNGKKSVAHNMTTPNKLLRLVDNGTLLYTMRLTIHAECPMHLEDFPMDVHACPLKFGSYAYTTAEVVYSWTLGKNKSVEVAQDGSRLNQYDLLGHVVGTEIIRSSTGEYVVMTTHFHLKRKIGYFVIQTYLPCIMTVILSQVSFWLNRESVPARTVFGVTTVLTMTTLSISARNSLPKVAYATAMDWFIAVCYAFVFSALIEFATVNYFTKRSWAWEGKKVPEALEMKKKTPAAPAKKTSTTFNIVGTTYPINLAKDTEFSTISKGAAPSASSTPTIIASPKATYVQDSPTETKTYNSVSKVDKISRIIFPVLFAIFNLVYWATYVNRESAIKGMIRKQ

[4] = target: T4, GABA-A receptor; alpha-5/beta-3/gamma-2 (Homo sapiens, UniProt P18507+P28472+P31644); test: Binding affinity for Gamma-aminobutyric acid A receptor alpha-5-beta-3-gamma-2
T4 sequence (P18507 whole entry): T1 sequence (P18507 whole entry)
T4 sequence (P28472 whole entry): T1 sequence (P28472 whole entry)
T4 sequence (P31644 whole entry): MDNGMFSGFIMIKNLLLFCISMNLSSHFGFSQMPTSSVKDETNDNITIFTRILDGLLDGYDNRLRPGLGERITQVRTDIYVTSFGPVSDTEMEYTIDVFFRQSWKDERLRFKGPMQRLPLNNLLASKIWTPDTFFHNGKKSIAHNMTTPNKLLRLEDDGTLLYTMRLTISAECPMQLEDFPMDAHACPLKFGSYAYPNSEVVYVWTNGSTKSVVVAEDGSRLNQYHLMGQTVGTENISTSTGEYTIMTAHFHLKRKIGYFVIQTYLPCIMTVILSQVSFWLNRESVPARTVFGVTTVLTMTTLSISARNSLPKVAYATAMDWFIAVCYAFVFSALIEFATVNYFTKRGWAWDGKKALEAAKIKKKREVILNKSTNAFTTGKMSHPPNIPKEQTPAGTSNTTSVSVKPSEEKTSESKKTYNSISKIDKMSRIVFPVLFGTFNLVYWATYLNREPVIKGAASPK

[5] = target: T2, GABA-A receptor; alpha-6/beta-3/gamma-2; test: Inhibition of Gamma-aminobutyric acid A receptor alpha-6-beta-3-gamma-2 at 1 uM
In short: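 Competition binding on Ltk⁻ cells expressing human α6β3γ2, radioligand [³H]Ro 15-4513. Cells scraped into PBS, spun at 3000g, resuspended in 10 mM KH₂PO₄/100 mM KCl pH 7.4. Nonspecific binding with 10⁻⁵ M diazepam; 1 h to equilibrium at 4 °C; filtration, ice-cold buffer wash, scintillation counting.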

[6] = target: GABA-A receptor; alpha-2/beta-3/gamma-2 (Homo sapiens) (UniProt P18507+P28472+P47869); test: Inhibition of GABA-A benzodiazepine receptor alpha-2-beta-3-gamma-2 subunits at 1 uM
[7] = target: T5, GABA-A receptor; alpha-1/beta-3/gamma-2 (Homo sapiens) (UniProt P14867+P18507+P28472); test: Inhibition of GABA-A benzodiazepine receptor alpha-1-beta-3-gamma-2 subunits at 1 uM
[8] = target: GABA-A receptor; alpha-3/beta-3/gamma-2 (Homo sapiens) (UniProt P18507+P28472+P34903); test: Inhibition of GABA-A benzodiazepine receptor alpha-3-beta-3-gamma-2 subunits at 1 uM
[9] = target: T5, GABA-A receptor; alpha-1/beta-3/gamma-2 (Homo sapiens); test: It is the ratio of Ki value for alpha-1-beta-3-gamma-2 to that of alpha-5-beta-3-gamma-2
[10] = target: T1, GABA-A receptor; alpha-2/beta-3/gamma-2; test: Binding affinity tested against alpha-2-beta-3-gamma-2 GABAA/BzR receptor subtype.
[11] = target: T6, GABA-A receptor; alpha-1/beta-3/gamma-2 (Homo sapiens, UniProt P14867+P18507+P28472); test: Binding affinity against alpha-1-beta-3-gamma-2 GABAA/BzR receptor subtype.
T6 sequence (P14867 whole entry): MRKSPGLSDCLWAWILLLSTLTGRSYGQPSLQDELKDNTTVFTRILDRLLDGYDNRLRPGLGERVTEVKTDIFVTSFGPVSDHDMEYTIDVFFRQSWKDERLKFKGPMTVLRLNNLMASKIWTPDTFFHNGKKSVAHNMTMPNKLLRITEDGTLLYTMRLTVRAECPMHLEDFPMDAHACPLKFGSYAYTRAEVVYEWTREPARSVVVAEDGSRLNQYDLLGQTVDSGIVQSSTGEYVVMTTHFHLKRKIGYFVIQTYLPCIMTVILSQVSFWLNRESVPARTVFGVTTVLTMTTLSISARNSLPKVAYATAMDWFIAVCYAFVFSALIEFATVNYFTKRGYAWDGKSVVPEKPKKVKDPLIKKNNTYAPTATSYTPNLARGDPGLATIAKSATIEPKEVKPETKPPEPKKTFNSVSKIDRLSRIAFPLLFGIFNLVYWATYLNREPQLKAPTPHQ
T6 sequence (P18507 whole entry): T1 sequence (P18507 whole entry)
T6 sequence (P28472 whole entry): T1 sequence (P28472 whole entry)

T2 sequence (Q16445 whole entry, one chain of several): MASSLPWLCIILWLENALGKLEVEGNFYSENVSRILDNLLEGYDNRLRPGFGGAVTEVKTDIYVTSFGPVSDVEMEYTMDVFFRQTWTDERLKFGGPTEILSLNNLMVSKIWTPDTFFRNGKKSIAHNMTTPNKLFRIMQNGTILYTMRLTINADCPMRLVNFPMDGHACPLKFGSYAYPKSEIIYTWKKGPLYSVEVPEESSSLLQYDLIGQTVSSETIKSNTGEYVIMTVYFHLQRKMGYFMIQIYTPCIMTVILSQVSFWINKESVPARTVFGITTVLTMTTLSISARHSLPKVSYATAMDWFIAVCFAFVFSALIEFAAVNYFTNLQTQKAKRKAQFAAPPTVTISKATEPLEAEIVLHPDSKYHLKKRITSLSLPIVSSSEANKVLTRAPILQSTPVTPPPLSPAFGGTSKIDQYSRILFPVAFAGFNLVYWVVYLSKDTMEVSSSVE

SMILES: CCOC(=O)c1ncn2c1CN(C)C(=O)c1cc(Br)ccc1-2
- Ki [1]: 27 nM
- Ki [2]: 22 nM
- Ki [3]: 13 nM

SMILES: C#Cc1ccc2c(c1)C(=O)N1CCC[C@H]1c1c(-c3nc(-c4ccccc4)no3)ncn1-2
- Ki [4]: 455 nM
- inhibition [5]: 4%
- inhibition [6]: 26%
- inhibition [7]: 33%
- inhibition [8]: 19%

SMILES: C#Cc1ccc2c(c1)C(=O)N1CC[C@H]1c1c(-c3nc(-c4ccccc4)no3)ncn1-2
- Ki [4]: 374 nM
- inhibition [5]: 14%
- inhibition [6]: 29%
- inhibition [7]: 10%
- inhibition [8]: 15%

SMILES: C#Cc1ccc2c(c1)C(=O)N1CCC[C@H]1c1c(-c3nc(CC)no3)ncn1-2
- Ratio [9]: 36
- Ki [4]: 2.4 nM
- Ki [2]: 150 nM
- Ki [10]: 40 nM
- Ki [3]: 85 nM
- Ki [11]: 86 nM
